Results on 15 molecules are retold here after ChEMBL document CHEMBL3286204, “Lignans from the fruit of Schisandra glaucescens with antioxidant and neuroprotective properties” (J Nat Prod, 2014).

Activity calls are given as the source filed them. The rule behind the calls is not given here.

Test [1] can be described thus: Antioxidant activity assessed as reduction of TPTZ-Fe3+ to TPTZ-Fe2+ at 0.15 to 1.5 mM after 5 mins by FRAP assay. The test is classed as functional.
The target of test [2] is Amyloid-beta precursor protein (Homo sapiens) (UniProt P05067). The test can be described thus: Neuroprotective activity against amyloid beta (25 to 35)-induced cell death in human SH-SY5Y cells assessed as cell viability at 0.4 uM after 24 hrs by MTT assay relative to control. The test is classed as functional, cell-based.
Test [3] has the same target. The test can be described thus: Neuroprotective activity against amyloid beta (25 to 35)-induced cell death in human SH-SY5Y cells assessed as cell viability at 2 uM after 24 hrs by MTT assay relative to control. The test is classed as functional, cell-based. For orientation: Formazan colour is commonly taken as a measure of viable cells.
The target is the same in test [4]. Kind of test: Neuroprotective activity against amyloid beta (25 to 35)-induced cell death in human SH-SY5Y cells assessed as cell viability at 0.08 uM after 24 hrs by MTT assay relative to control. The test is classed as functional, cell-based.
Test [5] shares this target. Kind of test: Neuroprotective activity against amyloid beta (25 to 35)-induced cell death in human SH-SY5Y cells assessed as cell viability at 10 uM after 24 hrs by MTT assay relative to control. The test is classed as functional, cell-based.
Test [6] relates to Radical scavenging activity. The test can be described thus: Antioxidant activity assessed as 300 uM DPPH free radical scavenging activity under dark condition after 30 mins by microplate reader analysis. The test is classed as functional. A digest of the protocol:
(§1)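 Compounds at final 6.25, 12.5, 25, 50, 75 and 100 μM mixed with DPPH (final 150 or 300 μM) in EtOH containing 5% DMSO; EtOH/5% DMSO control. A517 read at steady state after 30 min at room temperature in the dark. Triplicate tests averaged.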
A general note: The DPPH test is a chemical assay of radical scavenging.

Test [7] deals with Radical scavenging activity. The test can be described thus: Antioxidant activity assessed as 150 uM DPPH free radical scavenging activity under dark condition after 30 mins by microplate reader analysis. The test is classed as functional. A digest of the protocol:
as §1

Test [8] is described as follows: Antioxidant activity assessed as reduction of TPTZ-Fe3+ to TPTZ-Fe2+ after 5 mins by FRAP assay. The test is classed as functional. In outline: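 Working reagent prepared fresh from TPTZ solution, TPTZ diluent and detective buffer (1:10:1 v/v), prewarmed to 37 °C. Samples at 0.15–1.5 mM (5 μL) mixed with 180 μL reagent and held 5 min at 37 °C, then A593 read. Activity expressed as FeSO4 equivalents from a FeSO4 standard curve (0.15–5.00 mM).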

Chain of Amyloid-beta precursor protein (Homo sapiens) (P05067 whole entry): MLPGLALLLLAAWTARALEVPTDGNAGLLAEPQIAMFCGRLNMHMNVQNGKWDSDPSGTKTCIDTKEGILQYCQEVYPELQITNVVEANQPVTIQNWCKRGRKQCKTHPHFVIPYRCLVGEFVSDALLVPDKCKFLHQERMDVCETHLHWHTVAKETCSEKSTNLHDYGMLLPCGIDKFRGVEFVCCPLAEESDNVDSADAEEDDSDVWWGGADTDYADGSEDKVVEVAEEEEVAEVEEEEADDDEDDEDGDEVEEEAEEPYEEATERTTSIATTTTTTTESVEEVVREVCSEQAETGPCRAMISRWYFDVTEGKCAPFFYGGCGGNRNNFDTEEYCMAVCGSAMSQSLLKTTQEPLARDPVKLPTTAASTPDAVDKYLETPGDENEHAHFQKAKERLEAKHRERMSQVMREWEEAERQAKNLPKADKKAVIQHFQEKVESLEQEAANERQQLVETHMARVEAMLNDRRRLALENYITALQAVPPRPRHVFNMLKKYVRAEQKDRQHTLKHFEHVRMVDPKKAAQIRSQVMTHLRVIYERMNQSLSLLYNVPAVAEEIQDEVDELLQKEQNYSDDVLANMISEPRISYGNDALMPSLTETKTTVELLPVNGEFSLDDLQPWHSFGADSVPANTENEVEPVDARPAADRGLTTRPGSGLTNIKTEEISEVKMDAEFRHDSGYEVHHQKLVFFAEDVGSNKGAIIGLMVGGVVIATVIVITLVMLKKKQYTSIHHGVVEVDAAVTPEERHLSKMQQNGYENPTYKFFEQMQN

With `COc1ccc([C@H]2c3cc4c(cc3C[C@@H](C)[C@@H]2C)OCO4)cc1OC`, the outcome in test [1] was inactive. In addition, the Activity worked out at 58.2% in test [2], 59.8% in test [3], 57.4% in test [4] and 58.7% in test [5].

Take `O=C1O[C@H]([C@@H](O)CO)C(O)=C1O` [ASCORBIC ACID]: the IC50 (usually the concentration that inhibits the measured activity by half) in test [6] was determined as 59.3 µM; in test [7], 24.7 µM. In addition, the Activity in test [2] turned out to be 55.6%; in test [3], 58.5%; in test [4], 54.1%; in test [5], 58%.

`OC[C@H](Cc1ccc2c(c1)OCO2)[C@H](CO[C@@H]1O[C@H](CO[C@@H]2O[C@@H](CO)[C@H](O)[C@H]2O)[C@@H](O)[C@H](O)[C@H]1O)Cc1ccc2c(c1)OCO2`: the outcome in test [1] was inactive. Moreover, the Activity worked out at 59.2% in test [2], 62% in test [3], 58% in test [4] and 58.3% in test [5].

For the molecule `COc1ccc(C[C@@H](C)[C@@H](C)Cc2ccc3c(c2)OCO3)cc1OC`, in test [1], the outcome was inactive. For the same molecule, the Activity in test [2] is 62.2%; in test [3], 61.1%; in test [4] it was 58.1%; in test [5] it was 61.9%.

Take `OC[C@H](Cc1ccc2c(c1)OCO2)[C@H](CO[C@@H]1O[C@H](CO)[C@@H](O)[C@H](O)[C@H]1O)Cc1ccc2c(c1)OCO2`: the outcome in test [1] was inactive. Further, the Activity in test [2] was determined as 64%; in test [3], 63.1%; in test [4], 65%; in test [5], 65.2%.

`COc1cc([C@H]2c3cc4c(cc3C[C@@H](C)[C@@H]2C)OCO4)ccc1O`: the Activity result in test [8] was “Dose-dependent effect”; in test [2], 59.9%; in test [3] it was 60.5%; in test [4], 57.7%; in test [5], 60.5%. Further, the results for the IC50 in test [6] and in test [7] were 360 µM and 181 µM, respectively.

Take `COc1ccc([C@H]2O[C@H](c3ccc4c(c3)OCO4)[C@@H](C)[C@H]2C)cc1OC`: the result in test [1] was inactive. Also, the Activity came out at 58.1% in test [2], 58.6% in test [3], 58.2% in test [4] and 60.4% in test [5].

Consider `COc1cc(C[C@H](C)[C@H](C)Cc2ccc3c(c2)OCO3)ccc1O` [AUSTROBAILIGNAN 6], for which the Activity entry in test [8] is “Dose-dependent effect”; in test [2], 61.5%; in test [3], 61.8%; in test [4], 57%; in test [5], 64.4%. Also, the IC50 turned out to be 75.1 µM in test [6] and 33.2 µM in test [7].

For the molecule VITAMIN E, the IC50 in test [6] is 62.1 µM; in test [7], 26.9 µM.

As for `COc1cc([C@H]2O[C@H](c3ccc4c(c3)OCO4)[C@@H](C)[C@H]2C)ccc1O`, the Activity result in test [8] is “Dose-dependent effect”. In addition, the IC50 stood at 44.5 µM in test [6] and 23.3 µM in test [7].

Turning to `COc1ccc(C(=O)O[C@@H](c2ccc3c(c2)OCO3)[C@H](C)C(C)=O)cc1OC`, the outcome in test [1] was inactive. For the same molecule, the Activity came out at 65.4% in test [2], 68.9% in test [3], 58.3% in test [4] and 66.8% in test [5].

For `Cc1c(C)c2c(c(C)c1O)CCC(C)(C(=O)O)O2` (stereo unspecified), the outcome in test [1] was Active.

As to `COc1cc(C[C@@H](C)[C@@H](C)Cc2ccc(O)c(OC)c2)ccc1O` [MESODIHYDROGUAIARETIC ACID], the Activity entry is “Dose-dependent effect” in test [8]; 63.8% in test [2]; 69.2% in test [3]; 62.2% in test [4]; 68.3% in test [5]. Further, the IC50 amounted to 34.6 µM in test [6] and 15.7 µM in test [7].

Consider `COc1ccc([C@H](OC(=O)c2ccc3c(c2)OCO3)[C@H](C)C(C)=O)cc1OC`, for which the result in test [1] was inactive.

On to `COc1cc([C@@H]2c3cc(OC)c(O)cc3C=C(C)[C@H]2C)ccc1O`, for which the Activity entry was “Dose-dependent effect” in test [8]; 60.7% in test [2]; 62.1% in test [3]; 58.6% in test [4]; 65.2% in test [5]. The IC50 was 83.4 µM in test [6] and 37.5 µM in test [7].
